In paper PMC11707965 (Journal of Biomaterials Applications, 2024):
Like-named read-outs stand apart in the source and are kept apart here.

Columns and labels:
[1] = test system: Candida albicans ATCC 10231; experiment: Broth macrodilution antimicrobial susceptibility; format: cell-based; conditions: C. albicans ATCC 10231; two-fold dilution from 3% boric acid / 9% zinc borate
Method in brief: (§1)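 Fungal strains were tested by CLSI-based broth macrodilution in RPMI 1640. Each strain had ten tubes of two-fold serial dilutions starting at 3% boric acid or 9% zinc borate. Tubes showing no growth were plated onto solid media to find the lowest concentration without growth (MBC).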

[2] = test system: Acinetobacter baumannii ATCC 19606; experiment: Broth macrodilution antimicrobial susceptibility; format: cell-based; conditions: A. baumannii ATCC 19606; two-fold dilution from 3% boric acid / 9% zinc borate
Method in brief: (§2)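 Broth macrodilution run per CLSI recommendations in Cationized Mueller Hinton Broth. Ten tubes per strain held two-fold serial dilutions of boric acid (top 3%) or zinc borate (top 9%). MIC was read from the tubes. For MBC, every tube without growth was subcultured onto solid medium, and MBC was the lowest concentration giving no growth.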

[3] = test system: Enterococcus faecalis ATCC 29212; experiment: Broth macrodilution antimicrobial susceptibility; format: cell-based; conditions: E. faecalis ATCC 29212; two-fold dilution from 3% boric acid / 9% zinc borate
Method in brief: as §2

[4] = test system: Klebsiella pneumoniae ATCC 700603; experiment: Broth macrodilution antimicrobial susceptibility; format: cell-based; conditions: K. pneumoniae ATCC 700603; two-fold dilution from 3% boric acid / 9% zinc borate
Method in brief: as §2

[5] = test system: Escherichia coli ATCC 25922; experiment: Broth macrodilution antimicrobial susceptibility; format: cell-based; conditions: E. coli ATCC 25922; two-fold dilution from 3% boric acid / 9% zinc borate
Method in brief: as §2

[6] = test system: Pseudomonas aeruginosa ATCC 9027; experiment: Broth macrodilution antimicrobial susceptibility; format: cell-based; conditions: P. aeruginosa ATCC 9027; two-fold dilution from 3% boric acid / 9% zinc borate
Method in brief: as §2

[7] = test system: Proteus mirabilis ATCC 25933; experiment: Broth macrodilution antimicrobial susceptibility; format: cell-based; conditions: P. mirabilis ATCC 25933; two-fold dilution from 3% boric acid / 9% zinc borate
Method in brief: as §2

[8] = test system: Streptococcus pyogenes ATCC 19615; experiment: Broth macrodilution antimicrobial susceptibility; format: cell-based; conditions: S. pyogenes ATCC 19615; two-fold dilution from 3% boric acid / 9% zinc borate
Method in brief: as §2

[9] = test system: Aspergillus niger ATCC 16888; experiment: Broth macrodilution antimicrobial susceptibility; format: cell-based; conditions: A. niger ATCC 16888; two-fold dilution from 3% boric acid / 9% zinc borate
Method in brief: as §1

L929 cells = experiment: Cell migration test; format: cell-based, mouse; conditions: 24 h vs 0 h
Method in brief: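 L929 fibroblasts (ATCC) were grown in DMEM with 10% FBS at 37°C and 5% CO₂. After the fourth passage they were seeded into 24-well plates at 2 × 10⁵ cells/ml and left 24 h to form a monolayer. Each well got one vertical scratch with a sterile pipette tip and was imaged at 0 h. Treatment followed (zinc borate 0.10–0.001 mM; boric acid 1000–0.001 mM), with re-imaging at 12 and 24 h (10x) to measure closure percentage.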

[10] = test system: Staphylococcus aureus ATCC 29213; experiment: Broth macrodilution antimicrobial susceptibility; format: cell-based; conditions: S. aureus ATCC 29213; two-fold dilution from 3% boric acid / 9% zinc borate
[11] = test system: L929 (mouse fibroblast) cell line; experiment: Cytotoxicity / cell viability by MTT method; format: cell-based; conditions: for IC50: read-out: IC50 dose that caused 50% decrease in cell proliferation, L929 cells, MTT
[12] = test system: L929 (mouse fibroblast) cell line; experiment: Antioxidant ability: protection against H2O2 oxidative stress, MTT method; format: cell-based; conditions: read-out: EC50 dose, which increased the proliferative concentration by 50%, L929 cells, 0.4 mM H2O2 stress

**Q.** With OB(O)O [Boric acid, Boric Acid] as the compound, how does the “MBC (%)” value [1] read?
**A.** 0.0058%

**Q.** What about the “MIC (%)” value [2] of the same compound?
**A.** 0.375%

**Q.** What about the “MIC (%)” value [3] of the same compound?
**A.** 1.5%

**Q.** What about the “MIC (%)” value [4] of the same compound?
**A.** 0.75%

**Q.** What about the “MBC (%)” value [5] of the same compound?
**A.** 1.5%

**Q.** What about the “MIC (%)” value [5] of the same compound?
**A.** 0.375%

**Q.** And the “MBC (%)” value [6]?
**A.** no bactericidal effect

**Q.** And the “MIC (%)” value [6]?
**A.** 0.75%

**Q.** And the “MBC (%)” value [7]?
**A.** 3%

**Q.** And the “MIC (%)” value [7]?
**A.** 0.75%

**Q.** And the “MBC (%)” value [8]?
**A.** 3%

**Q.** And the “MIC (%)” value [8]?
**A.** 0.0058%

**Q.** And the “MBC (%)” value [9]?
**A.** 0.1875%

**Q.** And the “migration recovery (closure) percentage” value (L929 cells; 0.001 mM)?
**A.** 86.91%

**Q.** And the “migration recovery (closure) percentage” value (L929 cells; 0.01 mM)?
**A.** 70.81%

**Q.** What about the “migration recovery (closure) percentage” value (L929 cells; 0.025 mM) of the same compound?
**A.** 81.05%

**Q.** What about the “migration recovery (closure) percentage” value (L929 cells; 0.05 mM) of the same compound?
**A.** 83.57%

**Q.** And the “migration recovery (closure) percentage” value (L929 cells; 0.10 mM)?
**A.** 77.98%

**Q.** What about the “migration recovery (closure) percentage” value (L929 cells; 0.25 mM) of the same compound?
**A.** 86.54%

**Q.** And the “migration recovery (closure) percentage” value (L929 cells; 0.50 mM)?
**A.** 80.92%

**Q.** What about the “migration recovery (closure) percentage” value (L929 cells; 0.75 mM) of the same compound?
**A.** 83.24%

**Q.** And the “migration recovery (closure) percentage” value (L929 cells; 1 mM)?
**A.** 73.18%

**Q.** And the “migration recovery (closure) percentage” value (L929 cells; 50 mM)?
**A.** 87.55%

**Q.** And the “migration recovery (closure) percentage” value (L929 cells; 250 mM)?
**A.** 75.56%

**Q.** What about the “migration recovery (closure) percentage” value (L929 cells; 500 mM) of the same compound?
**A.** 70.05%

**Q.** And the “migration recovery (closure) percentage” value (L929 cells; 750 mM)?
**A.** 81.62%

**Q.** What about the “migration recovery (closure) percentage” value (L929 cells; 1000 mM) of the same compound?
**A.** 62.46%

**Q.** And the “MBC (%)” value [10]?
**A.** 0.75%

**Q.** And the “MIC (%)” value [10]?
**A.** 0.75%

**Q.** And the “Proliferative or inhibitory effect on L929 cells versus control” value ([11]; 0.001 mM-1000 mM, 24th, 48th, 72nd hours, except 100 mM and 500 mM at 24th hour, 100 mM at 48th hour)?
**A.** no significant proliferation or inhibition was observed

**Q.** For Zinc borate, which “MBC (%)” value [1] is on record?
**A.** 0.0175%

**Q.** And the “MBC (%)” value [2]?
**A.** 9%

**Q.** And the “MIC (%)” value [2]?
**A.** 1.125%

**Q.** What about the “MBC (%)” value [3] of the same compound?
**A.** >9%

**Q.** What about the “MIC (%)” value [3] of the same compound?
**A.** 0.0351%

**Q.** What about the “MBC (%)” value [4] of the same compound?
**A.** 2.25%

**Q.** And the “MIC (%)” value [4]?
**A.** 0.1406%

**Q.** And the “MBC (%)” value [5]?
**A.** 0.5625%

**Q.** And the “MIC (%)” value [5]?
**A.** 0.0351%

**Q.** What about the “MBC (%)” value [7] of the same compound?
**A.** >9%

**Q.** What about the “MIC (%)” value [7] of the same compound?
**A.** 4.5%

**Q.** What about the “MBC (%)” value [8] of the same compound?
**A.** 0.2812%

**Q.** What about the “MIC (%)” value [8] of the same compound?
**A.** 0.0175%

**Q.** And the “MBC (%)” value [9]?
**A.** >9%

**Q.** What about the “migration recovery (closure) percentage” value (L929 cells; 0.025 mM) of the same compound?
**A.** 88.13%

**Q.** What about the “MBC (%)” value [10] of the same compound?
**A.** 4.5%

**Q.** And the IC50 ([11]; 24th hour)?
**A.** 133 µM

**Q.** And the IC50 ([11]; 48th hour)?
**A.** 197 µM

**Q.** And the IC50 ([11]; 72nd hour)?
**A.** 142 µM

**Q.** What about the EC50 ([12]; 24th hour) of the same compound?
**A.** 51 µM

**Q.** What about the EC50 ([12]; 48th hour) of the same compound?
**A.** 15 µM

**Q.** What about the EC50 ([12]; 72nd hour) of the same compound?
**A.** 11 µM
